Laboratory results as given in ChEMBL document CHEMBL3758096, “1-[3-(2-Hydroxyethylsulfanyl)propanoyl]-3,5-bis(benzylidene)-4-piperidones: A novel cluster of P-glycoprotein dependent multidrug resistance modulators” (Bioorg Med Chem Lett, 2016).

What was measured:
[1] = molecular target: T1, ATP-dependent translocase ABCB1 (Homo sapiens, UniProt P08183); assay: Ratio of human MDR1 modulation transfected in mouse L5178Y cells at 40 ug/ml to human MDR1 modulation transfected in mouse L5178Y cells at 4 ug/ml; type: cell-based
[2] = molecular target: T1, ATP-dependent translocase ABCB1; assay: Inhibition of human MDR1 transfected in mouse L5178Y cells assessed as fluorescence activity ratio at 4 ug/ml after 10 mins by rhodamine 123 dye based fluorescence analysis; type: cell-based
[3] = Cytotoxicity against human HSC2 cells after 48 hrs by MTT assay; type: functional; details: HSC-2, 48 h, pooled result: one value given for 3 cell lines, strains, targets or settings
Summary of the method: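 Compounds were incubated with cells at 37 °C for 48 hr. HSC-2 and HSC-4 squamous carcinoma cells were grown in supplemented DMEM, and viability was read by MTT. HL-60 promyelocytic leukemia cells were grown in supplemented RPMI1640, and viability was read by trypan blue exclusion. CC50 is the concentration killing 50% of cells, reported as an average.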

[4] = molecular target: T1, ATP-dependent translocase ABCB1; assay: Inhibition of human MDR1 transfected in mouse L5178Y cells assessed as fluorescence activity ratio at 40 ug/ml after 10 mins by rhodamine 123 dye based fluorescence analysis; type: cell-based
[5] = molecular target: T1, ATP-dependent translocase ABCB1; assay: Potency index, ratio of compound activity to verapamil hydrochloride activity for human MDR1 modulation transfected in mouse L5178Y cells at 4 ug/ml; type: cell-based

T1 sequence (P08183 whole entry): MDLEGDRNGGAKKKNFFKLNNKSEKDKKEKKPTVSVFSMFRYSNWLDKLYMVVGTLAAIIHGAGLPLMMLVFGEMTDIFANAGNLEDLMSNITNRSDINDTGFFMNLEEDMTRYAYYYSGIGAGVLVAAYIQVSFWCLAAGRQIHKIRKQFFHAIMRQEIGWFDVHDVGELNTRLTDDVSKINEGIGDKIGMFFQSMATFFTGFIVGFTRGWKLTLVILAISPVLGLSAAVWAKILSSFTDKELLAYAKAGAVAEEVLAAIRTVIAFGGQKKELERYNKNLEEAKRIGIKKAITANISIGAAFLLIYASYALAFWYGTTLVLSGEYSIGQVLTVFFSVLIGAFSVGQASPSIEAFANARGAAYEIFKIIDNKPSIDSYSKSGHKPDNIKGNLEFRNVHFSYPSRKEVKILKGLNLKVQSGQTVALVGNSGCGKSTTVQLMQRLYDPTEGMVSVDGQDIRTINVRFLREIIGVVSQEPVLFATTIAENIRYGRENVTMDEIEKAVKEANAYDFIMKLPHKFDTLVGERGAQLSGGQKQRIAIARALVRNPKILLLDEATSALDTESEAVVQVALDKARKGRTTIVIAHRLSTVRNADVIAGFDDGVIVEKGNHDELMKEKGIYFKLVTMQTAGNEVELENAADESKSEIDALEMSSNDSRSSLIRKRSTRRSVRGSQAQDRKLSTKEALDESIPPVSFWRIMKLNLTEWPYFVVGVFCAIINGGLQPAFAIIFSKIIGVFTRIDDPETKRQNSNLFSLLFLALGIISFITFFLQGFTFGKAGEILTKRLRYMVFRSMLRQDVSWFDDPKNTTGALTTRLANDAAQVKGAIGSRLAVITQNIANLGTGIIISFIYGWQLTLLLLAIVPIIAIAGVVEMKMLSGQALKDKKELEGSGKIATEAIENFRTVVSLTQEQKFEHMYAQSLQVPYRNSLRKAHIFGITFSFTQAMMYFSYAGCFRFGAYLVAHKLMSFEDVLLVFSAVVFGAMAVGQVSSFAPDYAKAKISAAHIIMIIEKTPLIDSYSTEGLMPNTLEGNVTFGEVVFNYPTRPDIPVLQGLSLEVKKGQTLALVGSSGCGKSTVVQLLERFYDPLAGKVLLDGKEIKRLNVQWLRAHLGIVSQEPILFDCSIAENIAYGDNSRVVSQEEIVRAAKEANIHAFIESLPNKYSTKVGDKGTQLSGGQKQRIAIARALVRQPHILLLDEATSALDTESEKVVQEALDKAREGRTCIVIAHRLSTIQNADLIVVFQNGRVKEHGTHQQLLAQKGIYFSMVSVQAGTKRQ

Row | SMILES | Ratio [1] | Ratio [2] | CC50 [3] [µM] | Ratio [4] | Ratio [5]
1 | O=C1/C(=C/c2ccc(Cl)cc2)CN(C(=O)CCSCCO)C/C1=C\c1ccc(Cl)cc1 | 0.92 | 49.2 | 0.66 | 45 | –
2 | O=C1/C(=C/c2ccc([N+](=O)[O-])cc2)CN(C(=O)CCSCCO)C/C1=C\c1ccc([N+](=O)[O-])cc1 | 2.26 | 8.86 | 0.39 | 20 | –
3 | O=C1/C(=C/c2ccccc2)CN(C(=O)CCSCCS(=O)(=O)O)C/C1=C\c1ccccc1 | 1.05 | 1.14 | 154 | 1.2 | –
4 | COc1ccc(/C=C2\CN(C(=O)CCSCCS(=O)(=O)O)C/C(=C\c3ccc(OC)cc3)C2=O)cc1 | 2.54 | 1.27 | 91.7 | 3.23 | –
5 | COc1ccc(/C=C2\CN(C(=O)CCSCCS)C/C(=C\c3ccc(OC)cc3)C2=O)cc1 | 6.67 | 18.9 | 3.37 | 126 | –
6 | Cc1ccc(/C=C2\CN(C(=O)CCSCCS(=O)(=O)O)C/C(=C\c3ccc(C)cc3)C2=O)cc1 | 1.33 | 1.2 | 126 | 1.6 | –
7 | O=C1/C(=C/c2ccc([N+](=O)[O-])cc2)CN(C(=O)CCSCCS(=O)(=O)O)C/C1=C\c1ccc([N+](=O)[O-])cc1 | 1.5 | 1.14 | 4.73 | 1.71 | –
8 | O=C1/C(=C/c2ccc(Cl)cc2)CN(C(=O)CCSCCS(=O)(=O)O)C/C1=C\c1ccc(Cl)cc1 | 1.5 | 1.14 | 29.7 | 1.71 | –
9 | Cc1ccc(/C=C2\CN(C(=O)CCSCCO)C/C(=C\c3ccc(C)cc3)C2=O)cc1 | 0.8 | 55.4 | 1.56 | 44.4 | –
10 | COc1ccc(/C=C2\CN(C(=O)CCSCCO)C/C(=C\c3ccc(OC)cc3)C2=O)cc1 | 2.29 | 37.1 | 2.67 | 85.1 | 9
11 | O=C1/C(=C/c2ccccc2)CN(C(=O)CCSCCO)C/C1=C\c1ccccc1 | 9 | 4.71 | 1.53 | 42.4 | –
12 | N[C@@H](Cc1ccc(N(CCCl)CCCl)cc1)C(=O)O | – | – | 14 | – | –
